From PMC7305985 (Molecular cell, 2020) come the findings set out here.

Test [1] has as its system mono-nucleosomes. Nature of the test: Nucleosome binding assay. Details: species or system Human. The following applies: relative to WT KAP1; overnight 4°C, pH 7.5; Figure 5E. In a few lines: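 GST-tagged protein, expressed in bacteria (0.1 mM IPTG, 3 hr, 37°C), was used at 2 µg with 2 µg recombinant biotinylated mono-nucleosomes. Pulldown was on StrepTactin agarose for 1 hr, with 4 washes and boiling elution. 5% input and 20% eluate were blotted with anti-GST 1:5000.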

The test system of test [2] is KAP1 target genes in shKAP1 HCT116 cells. Nature of the test: Reconstitution assay, RT-qPCR of KAP1 target genes. It is filed as cell-based. The following applies: shKAP1 HCT116, 48 hr; relative to shNT+GFP, normalized to RPL19, n=3; Figure 5H.
The test system of test [3] is KAP1 target gene promoters. Nature of the test: FLAG ChIP-qPCR of reconstituted KAP1 proteins. It is filed as cell-based. Particulars: shKAP1 HCT116, FLAG ChIP-qPCR, % Input, n=3; Figures 5I, 6F. In a few lines: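 Epitope-tagged KAP1 was re-expressed in shKAP1 HCT116 cells by 1 µg plasmid transfection over 48 hr. Anti-FLAG ChIP used 0.5% formaldehyde crosslinking (10 min) and 150 mM glycine quench. Beads were washed 4 times with each of RIPA, low-salt, high-salt, LiCl and TE buffers. Elution was 30 min at 65°C, de-crosslinking 4 hr at 65°C with proteinase K, and read-out was qPCR.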

B1: E662/3A: KAP1 PHD point mutant E662/E663 to A; GST-PHD-BD or FLAG-tagged KAP1 (protein)
chain: PGGGPGTLDDSATICRVCQKPGDLVMCNQCEFCFHLDCHLPALQDVPGAAWSCSLCHVLPDLKEEDGSLSLDGADSTGVVAKLSPANQRKCERVLLALFCHEPCRPLHQLATDSTFSLDQPGGTLDLTLIRARLQEKLSPPYSSPQEFAQDVGRMFKQFNKLTEDKADVQSIIGLQRFFETRMNEAFGDTKFSAVLVEPPPMSLPGAGLSSQELSGGPGDGP
modifications: left off: GST, N-terminal, kept
With B1, in test [1], the “reduction of KAP1's ability to interact with mono-nucleosomes” value is recorded as ~ 80%. Further, the “restoration of KAP1 target gene expression (WT and point mutants)” value in test [2] is on record as “but not E662/3A, restored KAP1 target gene expression”. Further, the “localization to KAP1 target gene promoters” value in test [3] is “but not E662/3A, localized to all tested gene promoters”.

B2: L637A: control mutation L637 in flexible loop between the PHD and BD (protein)
chain: PGGGPGTLDDSATICRVCQKPGDAVMCNQCEFCFHLDCHLPALQDVPGEEWSCSLCHVLPDLKEEDGSLSLDGADSTGVVAKLSPANQRKCERVLLALFCHEPCRPLHQLATDSTFSLDQPGGTLDLTLIRARLQEKLSPPYSSPQEFAQDVGRMFKQFNKLTEDKADVQSIIGLQRFFETRMNEAFGDTKFSAVLVEPPPMSLPGAGLSSQELSGGPGDGP
modifications: left off: GST, N-terminal, kept
Take B2: the “restoration of KAP1 target gene expression (WT and point mutants)” value in test [2] is recorded as “restored KAP1 target gene expression”. The “localization to KAP1 target gene promoters” value in test [3] is reported as “localized to all tested gene promoters”.
